≈ marks a conversion by molar mass, not a printed value.
Columns and labels:
Assay type in all cases: functional
[1] = test system: Staphylococcus aureus; assay: Antibacterial activity against Staphylococcus aureus 101 ATCC 29213 assessed as bacterial growth inhibition by susceptibility testing assay; details: Staphylococcus aureus, 101 ATCC 29213; read-out: MIC
How it was run: (§1)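 Broth microdilution MIC per CLSI in cation-adjusted Mueller Hinton broth, made fresh and held at 4 °C before testing. Medium supplemented with lysed horse blood where appropriate. Compound stocks prepared and serially diluted in sterile deionized water. Runs were accepted against QC ranges for comparator antibiotics and ATCC QC strains.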

[2] = test system: Staphylococcus aureus; assay: Antibacterial activity against methicillin-resistant, tet(M) tetracycline-resistant Staphylococcus aureus 161 assessed as bacterial growth inhibition by susceptibility testing assay; details: Staphylococcus aureus, 161; read-out: MIC
How it was run: (§2)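 Broth microdilution MIC per CLSI in 96-well plates; compound stocks prepared and serially diluted in sterile deionized water; cation-adjusted Mueller Hinton broth prepared fresh and held at 4 °C before testing, supplemented with lysed horse blood as appropriate; runs accepted when comparator antibiotics fell within QC ranges for appropriate ATCC quality control strains.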

[3] = test system: Enterococcus faecalis; assay: Antibacterial activity against tet(M) tetracycline-resistant Enterococcus faecalis 327 assessed as bacterial growth inhibition by susceptibility testing assay; details: Enterococcus faecalis, 327; read-out: MIC; how it was run: as §2
[4] = test system: Escherichia coli; assay: Antibacterial activity against Escherichia coli 107 ATCC 25922 assessed as bacterial growth inhibition by susceptibility testing assay; details: Escherichia coli, 107 ATCC 25922; read-out: MIC; how it was run: as §1
[5] = test system: Escherichia coli; assay: Antibacterial activity against tet(A) tetracycline-resistant Escherichia coli 155 assessed as bacterial growth inhibition by susceptibility testing assay; details: Escherichia coli, 155; read-out: MIC; how it was run: as §2
[6] = test system: Klebsiella pneumoniae; assay: Antibacterial activity against Klebsiella pneumoniae 457 harboring CTX-M-15 gene assessed as bacterial growth inhibition by susceptibility testing assay; details: Klebsiella pneumoniae, 457; read-out: MIC; how it was run: as §2
[7] = test system: Proteus mirabilis; assay: Antibacterial activity against Proteus mirabilis 385 assessed as bacterial growth inhibition by susceptibility testing assay; details: Proteus mirabilis, 385; read-out: MIC; how it was run: as §1
[8] = test system: Pseudomonas aeruginosa; assay: Antibacterial activity against Pseudomonas aeruginosa 555 BAA-47 assessed as bacterial growth inhibition by susceptibility testing assay; details: Pseudomonas aeruginosa, 555 BAA-47; read-out: MIC; how it was run: as §1
[9] = test system: Enterobacter cloacae; assay: Antibacterial activity against tet(A) tetracycline-resistant Enterobacter cloacae 603 assessed as bacterial growth inhibition by susceptibility testing assay; details: Enterobacter cloacae, 603; read-out: MIC; how it was run: as §2
[10] = test system: Acinetobacter baumannii; assay: Antibacterial activity against tet(B) tetracycline-resistant Acinetobacter baumannii 250 assessed as bacterial growth inhibition by susceptibility testing assay; details: Acinetobacter baumannii, 250; read-out: MIC; how it was run: as §2
[11] = test system: Staphylococcus aureus; assay: Antibacterial activity against tet(K) tetracycline-resistant Staphylococcus aureus 158 assessed as bacterial growth inhibition by susceptibility testing assay; details: Staphylococcus aureus, 158; read-out: MIC
[12] = test system: Enterococcus faecium; assay: Antibacterial activity against tet(M) tetracycline-resistant Enterococcus faecium 404 assessed as bacterial growth inhibition by susceptibility testing assay; details: Enterococcus faecium, 404; read-out: MIC
[13] = test system: Streptococcus pneumoniae; assay: Antibacterial activity against tet(M) tetracycline-resistant Streptococcus pneumoniae 160 assessed as bacterial growth inhibition by susceptibility testing assay; details: Streptococcus pneumoniae, 160; read-out: MIC
[14] = test system: Stenotrophomonas maltophilia; assay: Antibacterial activity against Stenotrophomonas maltophilia 256 assessed as bacterial growth inhibition by susceptibility testing assay; details: Stenotrophomonas maltophilia, 256; read-out: MIC
How it was run: (§3)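 Medium supplemented with lysed horse blood where appropriate. Compound stocks prepared and serially diluted in sterile deionized water. Runs were accepted against QC ranges for comparator antibiotics and ATCC QC strains.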

[15] = test system: Burkholderia cenocepacia; assay: Antibacterial activity against Burkholderia cenocepacia 240 assessed as bacterial growth inhibition by susceptibility testing assay; details: Burkholderia cenocepacia, 240; read-out: MIC; how it was run: as §3

Compound	MIC [1] [µg/mL]	MIC [2] [µg/mL]	MIC [3] [µg/mL]	MIC [4] [µg/mL]	MIC [5] [µg/mL]	MIC [6] [µg/mL]	MIC [7] [µg/mL]	MIC [8] [µg/mL]	MIC [9] [µg/mL]	MIC [10] [µg/mL]	MIC [11] [µg/mL]	MIC [12] [µg/mL]	MIC [13] [µg/mL]	MIC [14] [µg/mL]	MIC [15] [µg/mL]
CN(C)[C@@H]1C(O)=C(C(N)=O)C(=O)[C@@]2(O)C(O)=C3C(=O)c4c(O)cccc4[C@@](C)(O)[C@H]3C[C@@H]12 [TETRACYCLINE]	0.125 (≈ 0.281 µM)	64 (≈ 144 µM)	> 32	1 (≈ 2.25 µM)	> 64	8 (≈ 18 µM)	> 32	> 32	> 32	> 32					
CN(C)CCN1CC[C@H]2CNc3c(O)c4c(c(F)c3[C@H]21)C[C@H]1C[C@H]2[C@H](N(C)C)C(O)=C(C(N)=O)C(=O)[C@@]2(O)C(O)=C1C4=O	4 (≈ 6.67 µM)	16 (≈ 26.7 µM)	8 (≈ 13.3 µM)	8 (≈ 13.3 µM)	> 32	32 (≈ 53.4 µM)	> 32	> 32	> 32	> 32	1 (≈ 1.67 µM)	4 (≈ 6.67 µM)	1 (≈ 1.67 µM)	> 32	> 32
CN(C)[C@@H]1C(O)=C(C(N)=O)C(=O)[C@@]2(O)C(O)=C3C(=O)c4c(O)c5c(c(F)c4C[C@H]3C[C@@H]12)[C@H]1N(C)CC[C@@]1(C)CN5	0.5 (≈ 0.898 µM)	8 (≈ 14.4 µM)	8 (≈ 14.4 µM)	0.25 (≈ 0.449 µM)	2 (≈ 3.59 µM)	4 (≈ 7.19 µM)	8 (≈ 14.4 µM)	32 (≈ 57.5 µM)	4 (≈ 7.19 µM)	8 (≈ 14.4 µM)	0.125 (≈ 0.225 µM)	4 (≈ 7.19 µM)	0.25 (≈ 0.449 µM)	2 (≈ 3.59 µM)	32 (≈ 57.5 µM)
CC(=O)N(C)CCN1CCC2CNc3c(O)c4c(c(F)c3C21)C[C@H]1C[C@H]2[C@H](N(C)C)C(O)=C(C(N)=O)C(=O)[C@@]2(O)C(O)=C1C4=O (mixture of isomers)	4	> 32	> 32	8	32	> 32	> 32	> 32	> 32	> 32	1	32	4	> 32	> 32
CN(C)[C@@H]1C(O)=C(C(N)=O)C(=O)[C@@]2(O)C(O)=C3C(=O)c4c(O)c5c(c(F)c4C[C@H]3C[C@@H]12)C1NCCC1CN5 (mixture of isomers)	2	4	2	0.5	1	2	0.5	32	8	> 32	0.5	1	0.5	> 32	> 32
CN(C)c1cc(NC(=O)CNC(C)(C)C)c(O)c2c1C[C@H]1C[C@H]3[C@H](N(C)C)C(O)=C(C(N)=O)C(=O)[C@@]3(O)C(O)=C1C2=O [TIGECYCLINE]	0.0625 (≈ 0.107 µM)	0.125 (≈ 0.213 µM)	0.125 (≈ 0.213 µM)	0.125 (≈ 0.213 µM)	1 (≈ 1.71 µM)	1 (≈ 1.71 µM)	4 (≈ 6.83 µM)	16 (≈ 27.3 µM)	4 (≈ 6.83 µM)	8 (≈ 13.7 µM)	0.125 (≈ 0.213 µM)	0.0312 (≈ 0.0533 µM)	0.0156 (≈ 0.0266 µM)	2 (≈ 3.41 µM)	16 (≈ 27.3 µM)
CN(C)[C@@H]1C(O)=C(C(N)=O)C(=O)[C@@]2(O)C(O)=C3C(=O)c4c(O)c5c(c(F)c4C[C@H]3C[C@@H]12)[C@H]1NCC[C@@]1(C)CN5	4 (≈ 7.37 µM)	16 (≈ 29.5 µM)	4 (≈ 7.37 µM)	0.5 (≈ 0.922 µM)	16 (≈ 29.5 µM)	4 (≈ 7.37 µM)	4 (≈ 7.37 µM)	32 (≈ 59 µM)	16 (≈ 29.5 µM)	> 32	1 (≈ 1.84 µM)	1 (≈ 1.84 µM)	0.25 (≈ 0.461 µM)	32 (≈ 59 µM)	> 32

From ChEMBL document CHEMBL3580574, “Design, Synthesis, and Biological Evaluation of Hexacyclic Tetracyclines as Potent, Broad Spectrum Antibacterial Agents” (J Med Chem, 2015)
